From ChEMBL document CHEMBL2346548, “Design, synthesis, and structure-activity relationship studies of tryptanthrins as antitubercular agents” (J Nat Prod, 2013)
≈ marks a conversion by molar mass, not a printed value.

Legend:
[1] = system: Mycobacterium tuberculosis; assay: Antitubercular activity against Mycobacterium tuberculosis H37Rv incubated at 37 degC for 14 days in presence of 40% human serum by microplate alamar blue assay; format: functional; settings: 336 h
How it was run: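 This is the MABA run in 7H9 broth containing 40% human serum. Compounds were 2-fold serially diluted, and wells were inoculated with H37Rv at 2 × 10⁵ CFU/mL. Incubation was at 37 °C for 14 days, then Alamar Blue was added. MIC was the lowest concentration preventing the blue-to-pink colour change.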

[2] = system: Mycobacterium tuberculosis; assay: Antitubercular activity against Mycobacterium tuberculosis H37Rv incubated at 37 degC for 7 days by microplate alamar blue assay; format: functional; settings: for MIC: Mycobacterium tuberculosis, H37Rv, 168 h
How it was run: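 Mtb H37Rv was grown in 7H9 broth with glycerol, Casitone, 10% OADC and 0.05% Tween 80 to OD600 0.4. Compounds were 2-fold serially diluted from DMSO stocks in 7H9, and wells were inoculated at 2 × 10⁵ CFU/mL. After 7 days at 37 °C, Alamar Blue was added and read after a further 24 h. MIC was the lowest concentration preventing the blue-to-pink change.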

Vero = assay: Cytotoxicity against african green monkey Vero cells; format: cell-based, Chlorocebus sabaeus
[3] = Solubility in simulated intestinal fluid at pH 7.6 by HPLC method; format: physicochemical
How it was run: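 Simulated intestinal fluid medium; each analogue 200 μM final in 2% DMSO, shaken 24 h at room temperature, then HPLC with photodiode array read at 230 nm; duplicate, means given.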

[4] = Permeability across apical to basolateral side in human Caco2 cells incubated for 1 hr at 37 degC by HPLC-MS/MS method; format: ADME, cell-based; settings: Caco-2
How it was run: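 TC7 (Caco-2 subclone) monolayer; 10 μM compound in 1% DMSO in HBSS-MES pH 6.5 on apical donor side, basolateral receiver pH 7.4; shaken 1 h at 37 °C; receiver sampled, HPLC-MS/MS; duplicate means.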

[5] = Metabolic stability in human liver microsomes assessed as parent compound remaining at 1 uM incubated for 1 hr by HPLC-MS/MS method; format: ADME, Microsome; settings: read-out: Stability
How it was run: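 Pooled mixed-gender human liver microsomes (0.3 mg/mL protein), 1 μM compound with NADP-regenerating system in phosphate buffer pH 7.4, 1 h at 37 °C; parent measured at start and end by HPLC-MS/MS; duplicate means.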

[6] = Solubility in simulated gastric fluid at pH 1.5 by HPLC method; format: physicochemical
How it was run: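 Compound at 200 μM final in 2% DMSO in simulated gastric fluid, shaken 24 h at room temperature; HPLC-photodiode array detection at 230 nm; duplicate means.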

[7] = Efflux ratio in human Caco2 cells incubated for 1 hr at 37 degC by HPLC-MS/MS method; format: ADME, cell-based; settings: Caco-2
[8] = Permeability across basolateral to apical side in human Caco2 cells incubated for 1 hr at 37 degC by HPLC-MS/MS method; format: ADME, cell-based; settings: Caco-2
[9] = Aqueous solubility in PBS buffer at pH 7.4 by HPLC method; format: physicochemical; settings: PBS buffer, read-out: solubility
How it was run: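 Compound at 200 μM final in 2% DMSO in PBS pH 7.4, shaken 24 h at room temperature; quantified by HPLC with photodiode array detection at 230 nm; duplicate, mean reported.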

[10] = system: Mycobacterium tuberculosis; assay: Antitubercular activity against non-replicating Mycobacterium tuberculosis H37Rv incubated for 10 days by LORA method; format: functional; settings: 240 h
How it was run: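 H37Rv carrying pFCA-luxAB was adapted to low oxygen by gradual self-depletion in a sealed, slowly stirred flask. It was then exposed to compounds for 10 days under anaerobic conditions. Cultures recovered for 28 h in ambient oxygen before n-decanal substrate was added and luminescence read. MIC was the lowest concentration giving a 90% reduction in luminescence versus untreated controls.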

[11] = Chlorocebus sabaeus, Vero, read-out: IC50

| Compound | MIC [1] [µg/mL] | MIC [2] [µg/mL] | IC50 (Vero; [11]) [µg/mL] | other results |
| --- | --- | --- | --- | --- |
| COc1ccc2c(c1)C(=O)c1nc3ccccc3c(=O)n1-2 | 2 | 1 (≈ 3.59 µM) | 5.5 (≈ 19.8 µM) | MBC90 [2]: 0.5 µg/mL (≈ 1.8 µM) |
| O=C1c2ccc(N3CCC(O)CC3)cc2-n2c1nc1ccccc1c2=O | 16 | 16 (≈ 46.1 µM) | 31 (≈ 89.2 µM) | – |
| O=C1c2cc(Cl)ccc2-n2c1nc1cc(F)ccc1c2=O | 0.5 | 0.5 (≈ 1.66 µM) | > 50 | solubility [3]: 10.3 µM (≈ 3.1 µg/mL); Papp A→B at 1 h [4]: 28.5 ×10⁻⁶ cm/s; remaining at 1 h, 1 µM [5]: 91%; MBC90 [2]: 0.25 µg/mL (≈ 0.831 µM); solubility [6]: 2.5 µM (≈ 0.752 µg/mL); efflux ratio at 1 h [7]: > 1; Papp B→A at 1 h [8]: 12.7 ×10⁻⁶ cm/s; solubility [9]: 1.1 µM (≈ 0.331 µg/mL); MIC90 [10]: > 50 µg/mL |
| O=C1c2ccc(N3CCCC3)cc2-n2c1nc1ccccc1c2=O | – | – | – | IC50 (Vero; vero): ND(Insoluble) |
| O=C1c2ccc(Cl)cc2-n2c1nc1ncccc1c2=O | 2 | 1 (≈ 3.53 µM) | 7 (≈ 24.7 µM) | – |
| O=C1C2=Nc3ccccc3CN2c2ccc(OC(F)(F)F)cc21 | 0.5 | 0.125 (≈ 0.393 µM) | 1.3 (≈ 4.08 µM) | – |
| O=C1C2=Nc3ccncc3CN2c2ccccc21 | – | 16 (≈ 68 µM) | > 20 | MIC90 [10]: > 20 µg/mL |
| Cl.O=C1c2ccc(N3CCNCC3)cc2-n2c1nc1ccccc1c2=O | 8 | 8 | 16 | MBC90 [2]: >16 µg/mL |
| O=C1C2=Nc3ncccc3CN2c2ccccc21 | – | 32 (≈ 136 µM) | 4.8 (≈ 20.4 µM) | – |
| CC(C)(C)OC(=O)N1CCN(c2ccc3c(c2)-n2c(nc4ccncc4c2=O)C3=O)CC1 | > 32 | 16 (≈ 36.9 µM) | 24 (≈ 55.4 µM) | – |
| O=C1c2ccc(N3CCC(O)C3)cc2-n2c1nc1ccccc1c2=O (centres undefined) | 8 | 8 (≈ 24 µM) | 27 (≈ 81 µM) | – |
| O=C1c2ccc(N3CCCCC3)cc2-n2c1nc1ccccc1c2=O | > 128 | > 128 | 18 (≈ 54.3 µM) | – |
| O=C1c2cc(OC(F)(F)F)ccc2-n2c1nc1cnccc1c2=O | 0.25 | 0.125 (≈ 0.375 µM) | 5.4 (≈ 16.2 µM) | MIC90 [10]: 1.5 µg/mL (≈ 4.5 µM) |
| CS(=O)(=O)Nc1ccc2c(c1)C(=O)c1nc3ccccc3c(=O)n1-2 | > 8 | 4 (≈ 11.7 µM) | > 8 | MBC90 [2]: 2 µg/mL (≈ 5.86 µM) |
| O=C1c2cc(C(=O)N3CCOCC3)ccc2-n2c1nc1ccccc1c2=O | 32 | 8 (≈ 22.1 µM) | > 10 | MIC90 [10]: > 10 µg/mL |
| O=C1c2ccccc2-n2c1nc1ncccc1c2=O | 8 | 4 (≈ 16 µM) | 24 (≈ 96.3 µM) | MIC90 [10]: 23 µg/mL (≈ 92.3 µM) |
| O=C1c2ccc(Cl)cc2-n2c1nc1ccncc1c2=O | 1 | 0.125 (≈ 0.441 µM) | 9 (≈ 31.7 µM) | – |
| O=C1c2ccccc2-n2c1nc1ccc([N+](=O)[O-])cc1c2=O | 32 | 16 (≈ 54.6 µM) | 64 (≈ 218 µM) | MBC90 [2]: 32 µg/mL (≈ 109 µM) |
| O=C1c2cc(OC(F)(F)F)ccc2-n2c1nc1ccccc1c2=O | 0.5 | 0.125 (≈ 0.376 µM) | > 50 | solubility [3]: 31.3 µM (≈ 10.4 µg/mL); Papp A→B at 1 h [4]: 22 ×10⁻⁶ cm/s; remaining at 1 h, 1 µM [5]: 59%; solubility [6]: 1.5 µM (≈ 0.498 µg/mL); efflux ratio at 1 h [7]: > 1; Papp B→A at 1 h [8]: 5.8 ×10⁻⁶ cm/s; solubility [9]: 1 µM (≈ 0.332 µg/mL); MIC90 [10]: > 50 µg/mL |
| O=C1C2=Nc3ncccc3CN2c2ccc(OC(F)(F)F)cc21 | – | 16 (≈ 50.1 µM) | 4.4 (≈ 13.8 µM) | – |
| O=C1c2cc(Br)ccc2-n2c1nc1ncccc1c2=O | 32 | 16 (≈ 48.8 µM) | > 20 | – |
| CCOC(=O)c1ccc2c(c1)C(=O)c1nc3c(OC)cccc3c(=O)n1-2 | 4 | 0.125 (≈ 0.357 µM) | 16 (≈ 45.7 µM) | MBC90 [2]: 1 µg/mL (≈ 2.85 µM) |
| Nc1ccc2c(c1)C(=O)c1nc3ccccc3c(=O)n1-2 | 16 | 8 (≈ 30.4 µM) | – | – |
